Test results as given in publication PMC12065538 (Drug Design, Development and Therapy, 2025).
Read-outs that look alike come from different tables or passages of the source.

Key:
[1] = Observed plasma concentrations of venetoclax concomitant with voriconazole; format: in vivo; conditions: human, oral, 100 mg
Procedure, shortened: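 Adults with hematologic malignancies received test compound 100 mg orally once daily plus an azole antifungal (400 mg bid day 1, then 200 mg bid; or 200 mg bid continued). Intensive set: EDTA blood 0–1 h predose and 2–24 h post-dose on day 5–11. Validation set: troughs 0–1 h predose, day 2–22. Plasma measured by LC-MS/MS in MRM mode with deuterated internal standards; calibration range 0.05–10.0 μg/mL.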

[2] = cited from earlier work
plasma protein = conditions: regardless of concentration; ref prescribing information; cited from earlier work
[3] = venetoclax 100 mg with posaconazole

In the case of `CC1(C)CCC(CN2CCN(c3ccc(C(=O)NS(=O)(=O)c4ccc(NCC5CCOCC5)c([N+](=O)[O-])c4)c(Oc4cnc5[nH]ccc5c4)c3)CC2)=C(c2ccc(Cl)cc2)C1` [venetoclax], the AUC [1] is given as 52400 ng·h/mL, the “reduction of apparent oral clearance (CL/F) by CYP3A inhibitors” value ([2]; PopPK studies, various patient populations and healthy subjects) is given as 82–86% and the CL/F ([2]; co-administered with posaconazole, patients with AML) is given as 1.1 to 1.4 L/h. The AUC24h ([2]; observed, venetoclax 70 mg with posaconazole, day 12, CV 54%) was 49100 ± 26500 ng·h/mL, the CL/F ([2]; other PopPK models with strong CYP3A inhibitors as covariates) was 2.2 to 3.6 L/h and the AUC24h ([2]; venetoclax 50 mg with posaconazole) was 47200 ± 27400 ng·h/mL. The “accumulation ratio (AUC24h day 14 to day 7)” value ([2]; venetoclax 70 mg with posaconazole 300 mg qd, range 1.0–2.9) was 1.3, the AUC24h [2, 3] was 76200 ± 13700 ng·h/mL and the “average AUC higher than venetoclax (400 mg) with caspofungin” value [2, 3] was 103%. For the same compound, the AUC24h ([2]; venetoclax 400 mg administered alone) was 32800 ± 16900 ng·h/mL, the “accumulation ratio (AUC24h day 14 to day 7)” value ([2]; venetoclax 400 mg alone, range 0.5–2.1) was 1.0 and the CL/F ([2]; venetoclax alone) was 15.0 to 19.5 L/h. For the same compound, the “AUC increase versus venetoclax (400 mg) with caspofungin” value ([2]; venetoclax with voriconazole) was 77%, the “increase of AUC” value ([2]; with posaconazole) was 8.8 fold and the “increase of Cmax” value ([2]; with posaconazole) was 7.1 fold. The “fu (unbound fraction in plasma)” value (plasma protein) was under 0.01.
